Measured values taken from ChEMBL document CHEMBL1141282, “Isariotins A-D, alkaloids from the insect pathogenic fungus Isaria tenuipes BCC 7831” (J Nat Prod, 2007).
Converted amounts (≈) assume the structure as drawn. The source made the active and inactive calls. The rule behind the calls is not given here.

Assays:
[1] = system: Plasmodium falciparum; assay: Antiplasmodial activity against Plasmodium falciparum K1 to 20 ug/mL; assay type: functional, organism-based
[2] = system: NCI-H187; assay: Cytotoxicity against human NCI-H-187 cells up to 20 ug/mL; assay type: functional, cell-based
[3] = system: Mycobacterium tuberculosis; assay: Antitubercular activity against Mycobacterium tuberculosis H37Ra; assay type: functional
How it was run: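 Whole-cell test against the H37Ra strain, with the minimum inhibitory concentration (MIC) read out in µg/mL.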

[4] = system: KB; assay: Cytotoxicity against human KB cells up to 20 ug/mL; assay type: functional, cell-based
[5] = system: BC; assay: Cytotoxicity against human BC cells up to 20 ug/mL; assay type: functional, cell-based
[6] = system: Candida albicans; assay: Antifungal activity against Candida albicans up to 50 ug/mL; assay type: functional, organism-based
[7] = system: Vero; assay: Cytotoxicity against African green monkey Vero cells up to 50 ug/mL; assay type: cell-based; conditions: chlorocebus sabaeus
[8] = system: Pyricularia grisea; assay: Antifungal activity against Magnaporthe grisea up to 50 ug/mL; assay type: functional, organism-based

Structure (SMILES) | Activity [1] | Activity [2] | MIC [3] | Activity [4] | Activity [5] | Activity [6] | Activity [7] | Activity [8]
O=C(/C=C/CCCCCCCCCO)N[C@H]1C[C@@]2(O)C(=O)[C@H]([C@H](O)[C@@H]3O[C@@H]32)[C@H]1O [ISARIOTIN A] | inactive | inactive | 486 µM (≈ 200 µg/mL) | inactive | inactive | inactive | Not Active | inactive
O=C(O)CCCCCCCC/C=C/C(=O)N[C@H]1C[C@@]2(O)C(=O)[C@H]([C@H](O)[C@@H]3O[C@@H]32)[C@H]1O [ISARIOTIN B] | inactive | inactive | – | inactive | inactive | inactive | Not Active | inactive
CCCCCC(=O)CCC/C=C/C(=O)N[C@H]1C[C@@]2(O)C(=O)[C@H]([C@H](O)[C@@H]3O[C@@H]32)[C@H]1O [ISARIOTIN C] | inactive | inactive | 488 µM (≈ 200 µg/mL) | inactive | inactive | inactive | Not Active | inactive
CCCCCCC/C=C/C(=O)N[C@H]1C[C@@]2(O)C(=O)[C@H]([C@H](O)[C@@H]3O[C@@H]32)[C@H]1O [ISARIOTIN D] | inactive | inactive | 544 µM (≈ 200 µg/mL) | inactive | inactive | inactive | Not Active | inactive
